Laboratory results taken from the RNAGym collection of RNA variant scans (doi:10.1002/anie.201605470).

B1: Osa-1-4 twister ribozyme (parent)
chain: CCGCCUAACACUGCCAAUGCCGGUCCCAAGCCCGGAUAAAAGUGGAGGGGGCGG

Variants of: B1
Assay: self-cleavage, relative activity (ratio to wild type); higher = more cleavage; co-transcriptional
Outline: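 A DNA template encoding a 54-nucleotide twister ribozyme from Oryza sativa was made so that each of the 48 positions downstream of the cleavage site carried 97 % wild-type base and 1 % of each other base. Transcription in vitro ran for 2 h at 37 °C, during which the ribozyme could cleave itself. Reverse transcription used a template-switching oligonucleotide, and the products were PCR-amplified and deep-sequenced. Each read was scored as cleaved or uncleaved by whether upstream sequence was present, and relative activity is the fraction cleaved normalised to wild type.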

| Variant | self-cleavage |
| --- | --- |
| CCGCCUAACACUGCCAAUGCCGGUCCCAAGCCCGGACAAAAGUUGAGGGGGCGG | 0.99 |
| CCGCCUAACACUGCCAAAGCCGGUCCCAAGCCCGGAUAAAAGUUGAGGGGGCGG | 0.83 |
| CCGCCUAACACUGCCAACGCCGGUCCCAAGCCCGGAUAAAAGUUGAGGGGGCGG | 0.69 |
| CCGCCUAACACUGCCAAGGCCGGUCCCAAGCCCGGAUAAAAGUUGAGGGGGCGG | 0.64 |
| CCGCCUAACACUGCCAAAGCCGGUCCCAAGCCCGGAUAAAAGUGAAGGGGGCGG | 0.43 |
| CCGCCUAACACUGCCAACGCCGGUCCCAAGCCCGGAUAAAAGUGAAGGGGGCGG | 0.29 |
| CCGCCUAACACUGCCAAGGCCGGUCCCAAGCCCGGAUAAAAGUGAAGGGGGCGG | 0.45 |
| CCGCCUAACACUGCCAAUGCCGGGCCCAAGCCCGGAUAAAAGUCGAGGGGGCGG | 0.01 |
| CCGCCUAACACUGCCAAUGCCGGACCCAAGCCCGGAUAAAAGUCGAGGGGGCGG | 0.2 |
| CCGCCUAACACUGCCAAUGCCGGCCCCAAGCCCGGAUAAAAGUCGAGGGGGCGG | 0.2 |
| CCGCCUAACACAGCCAAUGCCGGUCCCAAGCCCGGAUAAAAGUCGAGGGGGCGG | 0.4 |
| CCGCCUAACACCGCCAAUGCCGGUCCCAAGCCCGGAUAAAAGUCGAGGGGGCGG | 0.31 |
| CCGCCUAACACGGCCAAUGCCGGUCCCAAGCCCGGAUAAAAGUCGAGGGGGCGG | 0.08 |
| CCGCCUAACACUGCCAAUGCCGGUCCCAAGCCCGGAUAAAAGUGAAGGGUGCGG | 0.13 |
| CCGCCUAACACUGCCAAUGCCGGUCCCAAGCCCGGAUAAAAGUGAAGGGAGCGG | 0.23 |
| CCGCCUAACACUGCCAAUGCCGGUCCCAAGCCCGGAUAAAAGUGAAGGGCGCGG | 0.06 |
| CCGCCUAACACAGCCAAUGCCGGUCCCAAGCCCGGAUAAAAGUUGAGGGGGCGG | 0.11 |
| CCGCCUAACACCGCCAAUGCCGGUCCCAAGCCCGGAUAAAAGUUGAGGGGGCGG | 0.43 |
| CCGCCUAACACGGCCAAUGCCGGUCCCAAGCCCGGAUAAAAGUUGAGGGGGCGG | 0.15 |
| CCGCCUAACACUGCCAAUGCCGGUCCCAAGCCCGGAUAAAAGUGAAGAGGGCGG | 0.06 |
| CCGCCUAACACUGCCAAUGCCGGUCCCAAGCCCGGAUAAAAGUGAAGCGGGCGG | 0.04 |
| CCGCCUAACACUGCCAAUGCCGGUCCCAAGCCCGGAUAAAAGUGAAGUGGGCGG | 0.05 |
| CCGCCUAACACUGCCAAUGCCGGGCCCAAGCCCGGAUAAAAGUGAAGGGGGCGG | 0.02 |
| CCGCCUAACACUGCCAAUGCCGGCCCCAAGCCCGGAUAAAAGUGAAGGGGGCGG | 0.05 |
| CCGCCUAACACUGCCAAUGCCGGACCCAAGCCCGGAUAAAAGUGAAGGGGGCGG | 0.03 |

| Variant | self-cleavage |
| --- | --- |
| CCGCCUAACACCGCCAAUGCCGGUCCCAAGCCCGGAUAAAAGUGAAGGGGGCGG | 0.09 |
| CCGCCUAACACAGCCAAUGCCGGUCCCAAGCCCGGAUAAAAGUGAAGGGGGCGG | 0.09 |
| CCGCCUAACACGGCCAAUGCCGGUCCCAAGCCCGGAUAAAAGUGAAGGGGGCGG | 0.07 |
| CCGCCUAACACUGCCAAUGCCGGUCCCAAGCCCGGAUAAAAGUUGAGGUGGCGG | 0.11 |
| CCGCCUAACACUGCCAAUGCCGGUCCCAAGCCCGGAUAAAAGUUGAGGAGGCGG | 0.12 |
| CCGCCUAACACUGCCAAUGCCGGUCCCAAGCCCGGAUAAAAGUUGAGGCGGCGG | 0.08 |
| CCGCCUAACACUGCCAAUGCCGGUCCCAAGCCCGGAGAAAAGUGAAGGGGGCGG | 0.58 |
| CCGCCUAACACUGCCAAUGCCGGUCCCAAGCCCGGAAAAAAGUGAAGGGGGCGG | 0.25 |
| CCGCCUAACACUGCCAAUGCCGGUCCCAAGCCCGGACAAAAGUGAAGGGGGCGG | 0.55 |
| CCGCCUAACACUGCCAAUGCCGGUCCCAAGCCCGGAUAAAAGUUAAGGGGGCGG | 0.1 |
| CCGCCUAACACUGCCAAUGCCGGUCCCAAGCCCGGAUAAAAGUUUAGGGGGCGG | 0.08 |
| CCGCCUAACACUGCCAAUGCCGGUCCCAAGCCCGGAUAAAAGUUCAGGGGGCGG | 0.06 |
| CCGCCUAACACUGCCAAUGCCGGUCCCAAGCCCGGAUAAAAGUCGAGGGGGCGC | 0.92 |
| CCGCCUAACACUGCCAAUGCCGGUCCCAAGCCCGGAUAAAAGUCGAGGGGGCGA | 0.89 |
| CCGCCUAACACUGCCAAUGCCGGUCCCAAGCCCGGAUAAAAGUCGAGGGGGCGU | 0.92 |
| CCGCCUAACACUGCCAAUGCCGGUCCCAAGCCCGGAUAAAAGUUGAGGGUGCGG | 0.97 |
| CCGCCUAACACUGCCAAUGCCGGUCCCAAGCCCGGAUAAAAGUUGAGGGCGCGG | 0.83 |
| CCGCCUAACACUGCCAAUGCCGGUCCCAAGCCCGGAUAAAAGUUGAGGGAGCGG | 0.58 |
| CCGCCUAACACUGCCAAUGCCGGUCCCAAGCCCGGAUAAAAGUUGAGGGGGCGG | 0.93 |
| CCGCCUAACACUGCCAAUGCCGGUCCCAAGCCCGGAUAAAAGUGAAGGAGGCGG | 0.05 |
| CCGCCUAACACUGCCAAUGCCGGUCCCAAGCCCGGAUAAAAGUGAAGGCGGCGG | 0.05 |
| CCGCCUAACACUGCCAAUGCCGGUCCCAAGCCCGGAUAAAAGUGAAGGUGGCGG | 0.04 |
| CCGCCUAACACUGCCAAUGCCGGUCCCAAGCCCGGAUAAAAGUGCAGGGGGCGG | 0.06 |
| CCGCCUAACACUGCCAAUGCCGGUCCCAAGCCCGGAUAAAAGUGAAGGGGGCGG | 0.52 |
